Experimental data reported in ChEMBL document CHEMBL1149101, “New antibacterial agents derived from the DNA gyrase inhibitor cyclothialidine” (J Med Chem, 2004).
≈ marks a conversion by molar mass, not a printed value.

Tests used:
Micrococcus luteus = test: Minimum inhibitory concentration against Micrococcus luteus ATCC 8340; type: functional
How it was run: (§1)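 Agar dilution per NCCLS in BB2 agar + 1% Isovitalex + 7.5% sheep blood + menadione, compound added to melted medium at 50 °C. About 10⁴ CFU/spot from diluted overnight cultures, multipoint-inoculated.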

[1] = biological target: DNA gyrase (Escherichia coli) (UniProt P0AES6+P0AES4)
Staphylococcus aureus [2] = test: Minimum inhibitory concentration against Staphylococcus aureus 887; type: functional; how it was run: as §1
Staphylococcus aureus [3] = test: Minimum inhibitory concentration against Staphylococcus aureus Smith; type: functional
How it was run: (§2)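 NCCLS agar dilution on Mueller–Hinton agar, compound incorporated into melted medium at 50 °C. Inoculum about 10⁴ CFU/spot from diluted overnight cultures, multipoint-applied.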

Staphylococcus aureus [4] = test: Minimum inhibitory concentration against Staphylococcus aureus ATCC 25923; type: functional; how it was run: as §2
[5] = system: Staphylococcus epidermidis; test: Minimum inhibitory concentration against Staphylococcus epidermidis 16/2; type: functional; how it was run: as §2
Streptococcus pyogenes = test: Minimum inhibitory concentration against Streptococcus pyogenes b15
[6] = system: Stenotrophomonas maltophilia; test: Minimum inhibitory concentration against Xanthomonas maltophilia AC739; type: functional; how it was run: as §2
Escherichia coli = test: Minimum inhibitory concentration against Escherichia coli 25922; type: functional; how it was run: as §2
Enterococcus faecalis = test: Minimum inhibitory concentration against Enterococcus faecalis 6; type: functional; how it was run: as §2
Staphylococcus aureus [7] = test: In vivo effective dose was determined in septicaemic mice (Staphylococcus aureus Smith) when administration iv; type: functional
How it was run: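 Compound given iv as a gelatine microsuspension at 1 and 3 h post-challenge, 5 mice per group. ED50 (mg/kg) from day-4 survival by probit analysis.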

Neisseria meningitidis = test: Minimum inhibitory concentration against Neisseria meningitides 69480; type: functional; how it was run: as §1
[8] = Staphylococcus aureus, read-out: MIC
[9] = Staphylococcus aureus, ATCC 25923, read-out: MIC
[10] = Streptococcus pyogenes, read-out: MIC

SMILES	MIC (Micrococcus luteus)	MNEC [1]	MIC (Staphylococcus aureus [2])	MIC (Staphylococcus aureus [3]; [8])	MIC (Staphylococcus aureus [4]; [9])	MIC (Streptococcus pyogenes; [10])	MIC (Neisseria meningitidis)	other results
COC(=O)[C@@H]1CSCc2c(O)cc(O)c(C)c2C(=O)OC[C@H](N)C(=O)N1	> 64 µg/mL	1 µg/mL	> 64 µg/mL					
COC(=O)[C@@H]1CSCc2c(O)cc(OC)c(C)c2C(=O)OCCCCCCCC/C(S)=N/1		> 1 µg/mL						
COc1cc(O)c2c(c1C)C(=O)CCCCC/C(S)=N/[C@H](c1nc(CNC(C)C)no1)CSC2.Cl		0.002 µg/mL						
Cc1c(O)cc(O)c2c1C(=O)OCCC(=O)NCCSC2	> 128 µg/mL	20 µg/mL						
COC(=O)[C@@H]1CSCc2cccc(C)c2C(=O)OCC(NC(=O)OC(C)(C)C)C(=O)N1 (stereo not given in full)		> 1 µg/mL						
COC(=O)[C@@H]1CSCc2c(O)cc(OC)c(C)c2C(=O)OCCCCCC/C(S)=N/1		0.5 µg/mL		16 µg/mL (≈ 35.1 µM)	16 µg/mL (≈ 35.1 µM)			
COC(=O)[C@@H]1CSCc2c(O)cc(OC)c(C)c2C(=O)OCCCC/C(S)=N/1		0.01 µg/mL		0.25 µg/mL (≈ 0.585 µM)	0.5 µg/mL (≈ 1.17 µM)	1 µg/mL (≈ 2.34 µM)		MIC [5]: < 0.12 µg/mL; MIC [6]: 8 µg/mL (≈ 18.7 µM); MIC (Staphylococcus aureus [3]): 0.25 µg/mL (≈ 0.585 µM); MIC (Escherichia coli): > 64 µg/mL; MIC (Staphylococcus aureus [4]): 0.5 µg/mL (≈ 1.17 µM); MIC (Enterococcus faecalis): 1 µg/mL (≈ 2.34 µM)
COc1cc(O)c2c(c1C)C(=O)O[C@H](CO)CCC/C(S)=N/[C@H](c1nc(C)no1)CSC2		0.005 µg/mL		0.5 µg/mL (≈ 1.04 µM)	0.5 µg/mL (≈ 1.04 µM)	0.5 µg/mL (≈ 1.04 µM)		MIC [5]: < 0.12 µg/mL; MIC [6]: 4 µg/mL (≈ 8.31 µM); MIC (Escherichia coli): > 64 µg/mL; ED50 (Staphylococcus aureus [7]): 8.5 mg/kg; MIC (Enterococcus faecalis): 0.5 µg/mL (≈ 1.04 µM)
COC(=O)[C@@H]1CSCc2c(O)cc(O)cc2C(=O)OCC(NC(=O)OC(C)(C)C)C(=O)N1 (stereo not given in full)	128 µg/mL (≈ 272 µM)	0.5 µg/mL					128 µg/mL (≈ 272 µM)	
COC(=O)[C@@H]1CSCc2c(O)cc(OC)c(C)c2C(=O)OC[C@H](C)C(=O)N1	16 µg/mL (≈ 40.3 µM)	0.4 µg/mL	16 µg/mL (≈ 40.3 µM)			16 µg/mL (≈ 40.3 µM)	8 µg/mL (≈ 20.1 µM)	
COC(=O)[C@@H]1CSCc2c(O)cc(OC)c(C)c2C(=O)OCCCCCC(=O)N1		2 µg/mL		32 µg/mL (≈ 75.2 µM)	> 64 µg/mL			
COC(=O)[C@@H]1CSCc2c(O)cc(OC)c(C)c2C(=O)OC[C@@H](C)C(=O)N1	64 µg/mL (≈ 161 µM)	4 µg/mL	> 64 µg/mL			> 64 µg/mL	64 µg/mL (≈ 161 µM)	
C=CCNC(=O)[C@@H]1CSCc2c(O)cc(OC)c(C)c2C(=O)OC[C@H](NC(=O)OC(C)(C)C)C(=O)N1	8 µg/mL (≈ 15.3 µM)	0.1 µg/mL	16 µg/mL (≈ 30.6 µM)			16 µg/mL (≈ 30.6 µM)	4 µg/mL (≈ 7.64 µM)	
COC(=O)[C@@H]1CSCc2c(O)cc(O)c(C)c2C(=O)OC[C@H](NC(=O)[C@@H]2CCCN2C(=O)OC(C)(C)C)C(=O)N1	64 µg/mL (≈ 110 µM)	2.5 µg/mL	> 64 µg/mL			> 64 µg/mL		
COC(=O)c1c(C)c(OC)cc(O)c1CSC[C@H](NC(C)=O)C(=O)OC		2 µg/mL		> 64 µg/mL	> 64 µg/mL			
COC(=O)[C@@H]1CSCc2c(O)cc(OC)c(C)c2C(=O)OCC(NC(=O)OC(C)(C)C)C(=O)N1 (stereo not given in full)	16 µg/mL (≈ 32.1 µM)	0.2 µg/mL	64 µg/mL (≈ 128 µM)	128 µg/mL (≈ 257 µM)	> 64 µg/mL	64 µg/mL (≈ 128 µM)	16 µg/mL (≈ 32.1 µM)	MIC [5]: 64 µg/mL (≈ 128 µM); MIC (Streptococcus pyogenes): 64 µg/mL (≈ 128 µM); MIC [6]: > 64 µg/mL; MIC (Escherichia coli): > 64 µg/mL; MIC (Enterococcus faecalis): 64 µg/mL (≈ 128 µM)
COC(=O)[C@@H]1CSCc2c(O)cc(O)c(C)c2C(=O)OCC(NC(=O)[C@@H]2C(O)CCN2C(=O)OC(C)(C)C)C(=O)N1 (stereo not given in full)	8 µg/mL (≈ 13.4 µM)	0.05 µg/mL	> 64 µg/mL			32 µg/mL (≈ 53.5 µM)	64 µg/mL (≈ 107 µM)	
COc1cc(O)c2c(c1C)C(=O)OC[C@H](NC(=O)OC(C)(C)C)C(=O)N[C@H](CO)CSC2	64 µg/mL (≈ 136 µM)	2.5 µg/mL	> 64 µg/mL			64 µg/mL (≈ 136 µM)	64 µg/mL (≈ 136 µM)	
COC(=O)c1c(C)c(OC)cc(O)c1CSC[C@H](/N=C(/C)S)C(=O)OC		0.2 µg/mL		8 µg/mL (≈ 19.9 µM)	16 µg/mL (≈ 39.8 µM)			
COC(=O)[C@@H]1CSCc2c(O)cc(O)c(C)c2C(=O)OC[C@H](NC(=O)OC(C)(C)C)C(=O)N1	128 µg/mL (≈ 264 µM)	10 µg/mL					128 µg/mL (≈ 264 µM)	
COC(=O)[C@@H]1CSCc2ccc(O)c(C)c2C(=O)OCC(NC(=O)OC(C)(C)C)C(=O)N1 (stereo not given in full)	> 128 µg/mL	> 100 µg/mL						
COc1cc(O)c2c(c1C)C(=O)OC[C@H](NC(=O)OC(C)(C)C)C(=O)N[C@H](C(N)=O)CSC2	16 µg/mL (≈ 33.1 µM)	0.1 µg/mL	> 64 µg/mL			16 µg/mL (≈ 33.1 µM)	4 µg/mL (≈ 8.27 µM)	
COC(=O)[C@@H]1CSCc2c(O)cc(O)c(C)c2C(=O)OCC(NC(=O)OC(C)(C)C)C(=O)N1 (stereo not given in full)	16 µg/mL (≈ 33 µM)	0.2 µg/mL	> 64 µg/mL	128 µg/mL (≈ 264 µM)	> 64 µg/mL	32 µg/mL (≈ 66 µM)	16 µg/mL (≈ 33 µM)	MIC [5]: 64 µg/mL (≈ 132 µM); MIC (Streptococcus pyogenes): 64 µg/mL (≈ 132 µM); MIC [6]: > 64 µg/mL; MIC (Escherichia coli): > 64 µg/mL; MIC (Enterococcus faecalis): 64 µg/mL (≈ 132 µM)
COC(=O)[C@@H]1CSCc2c(O)cc(O)c(C)c2C(=O)OC[C@H](NC(C)=O)C(=O)N1	128 µg/mL (≈ 300 µM)	0.4 µg/mL	> 64 µg/mL			> 64 µg/mL	32 µg/mL (≈ 75 µM)	
